Results taken from ChEMBL document CHEMBL5532650, “Discovery of an orally active nitrothiophene-based antitrypanosomal agent” (Eur J Med Chem, 2024).

How the values were obtained:
[1] = system: Trypanosoma brucei brucei; assay: Antitrypanosomal activity against bloodstream forms of Trypanosoma brucei brucei strain 427 assessed as growth inhibition measured after 48 hrs by Alamar blue assay; assay type: functional, organism-based; settings: Trypanosoma brucei, 427, 48 h
Procedure, shortened: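 Bloodstream T. b. brucei 427 at 5 x 10^3 cells/well in supplemented HMI-9 with 10% FBS. Compounds in DMSO over 0.01–50 μM, triplicates. After 48 h exposure, Alamar blue was added for 4 h at 37°C. Fluorescence read at ex/em 530/590 nm; suramin was the positive control. EC50 = half-maximal trypanosomal viability.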

HepG2 = assay: (§1) Cytotoxicity against human HepG2 cells assessed as cell growth measured after 72 hrs mby MTT assay; assay type: toxicity, cell-based; settings: hepg2, 72 h
Procedure, shortened: (§2)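 HepG2 in DMEM:F12 with 10% FBS were seeded at 5 x 10^5 cells/mL and allowed 18-24 h. Compounds in DMSO over 0.01–300 μM for 72 h. MTT was then added for 30 min, formazan dissolved in DMSO and absorbance read at 550 nm. Triplicates; SDS (10%) and podophyllotoxin were the controls. CC50 = half-maximal cellular viability.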

[2] = system: Trypanosoma brucei rhodesiense; assay: Inhibition of Trypanosoma brucei rhodesiense MVAT4 strain Cathepsin-L expressed in Pichia pastoris at 10 uM relative to control
Procedure, shortened: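 Trypanosomal cathepsin L, expressed in Pichia pastoris and purified, was tested at 10 μM after 1 hour. The read-out was percentage inhibition, with E-64 as positive control.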

[3] = system: Trypanosoma brucei gambiense; assay: Antitrypanosomal activity against bloodstream forms of Trypanosoma brucei gambiense 130R assessed as growth inhibition incubated for 68 hrs followed by treated with resazurin 4 to 6 hrs by resazurin based fluorescence assay; assay type: functional, organism-based
Procedure, shortened: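 Bloodstream 130R at 4x10^4 parasites/well in HMI-9 with 15% heat-inactivated fetal calf and 5% human serum. Eleven 3-fold dilutions spanned 100 to 0.002 μM. Plates ran 68 h at 37 °C in 5% CO2, then resazurin for 4–6 h. Fluorescence read at ex/em 536/588 nm; melarsoprol was the control.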

[4] = system: Trypanosoma brucei rhodesiense; assay: Antitrypanosomal activity against bloodstream forms of Trypanosoma brucei rhodesiense STIB 900 assessed as growth inhibition incubated for 70 hrs followed by treated with resazurin 2 to 4 hrs by resazurin based fluorescence assay; assay type: functional, organism-based
Procedure, shortened: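 Bloodstream STIB 900 at 2x10^4 parasites/well in HMI-9 with 15% heat-inactivated horse serum. Eleven 3-fold dilutions spanned 100 to 0.002 μM. Plates ran 70 h at 37 °C in 5% CO2, then resazurin for 2–4 h. Fluorescence read at ex/em 536/588 nm; melarsoprol was the control.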

[5] = Selectivity index, ratio of CC50 for cytotoxicity against human HepG2 cells to EC50 for Antitrypanosomal activity against bloodstream forms of Trypanosoma brucei brucei strain 427; assay type: toxicity, cell-based; settings: read-out: Selectivity Index
[6] = Selectivity index, ratio of CC50 for cytotoxicity against human HepG2 cells to EC50 for Antitrypanosomal activity against bloodstream forms of Trypanosoma brucei rhodesiense STIB 900; assay type: toxicity, cell-based
[7] = Metabolic stability in mouse liver microsomes assessed as half life at 0.1 uM measured for every 15 mins by HPLC-MS/MS analysis; assay type: ADME, Microsome; settings: 0.25 h
[8] = Metabolic stability in mouse liver S9 fraction assessed as half life at 0.1 uM measured for every 15 mins by HPLC-MS/MS analysis; assay type: ADME, subcellular; settings: s9, 0.25 h
[9] = Selectivity index, ratio of CC50 for cytotoxicity against human HepG2 cells to EC50 for Antitrypanosomal activity against bloodstream forms of Trypanosoma brucei gambiense 130R; assay type: toxicity, cell-based
[10] = Tmax in mouse at 25 mg/kg, po; assay type: ADME, organism-based; settings: in vivo
[11] = Half life in mouse at 25 mg/kg, po; assay type: ADME, organism-based; settings: in vivo
[12] = as §1; assay type: toxicity, cell-based; settings: HepG2 cells; procedure, shortened: as §2

Row | Tmax [10] | half-life [11] | Compound | EC50 [1] | CC50 (HepG2) | inhibition [2] | EC50 [3] | EC50 [4] | selectivity ratio [5] | selectivity ratio [6] | t1/2 [7] | t1/2 [8] | selectivity ratio [9] | CC50 at 72 h [12]
1 | – | – | O=C(N[C@H](/C=C/S(=O)(=O)c1ccccc1)CCc1ccccc1)c1cc(Cl)c([N+](=O)[O-])[nH]1 | 31200 nM | > 160 µM | 26.7% | – | – | – | – | – | – | – | –
2 | – | – | CNC(=O)/C=C/CNC(=O)c1ccc([N+](=O)[O-])o1 | 1690 nM | > 75 µM | 17% | 470 nM | 220 nM | – | – | – | – | – | –
3 | – | – | O=C(NC/C=C/S(=O)(=O)c1ccccc1)c1ccc([N+](=O)[O-])o1 | 980 nM | 59.4 µM | 17.7% | 200 nM | 1770 nM | 60.6 | 33.5 | > 60 min | 12.99 min | – | –
4 | – | – | Nc1nc(N)nc(Nc2ccc([As]3SCC(CO)S3)cc2)n1 (centres undefined) [MELARSOPROL] | – | – | – | 10 nM | 10 nM | – | – | – | – | – | –
5 | – | – | CNC(=O)/C=C/[C@H](CCc1ccccc1)NC(=O)c1ccc([N+](=O)[O-])o1 | 300 nM | 41.7 µM | 54.8% | 60 nM | 140 nM | 139 | 298 | > 60 min | 20.49 min | 694 | –
6 | 15 min | 48 min | CSc1ccc(OCc2ncc([N+](=O)[O-])n2C)cc1 [FEXINIDAZOLE] | – | – | – | – | – | – | – | – | – | – | –
7 | – | – | CS(=O)(=O)/C=C/CNC(=O)c1ccc([N+](=O)[O-])o1 | 440 nM | 21.8 µM | 21.2% | 60 nM | 50 nM | 49.5 | – | > 60 min | – | – | –
8 | – | – | CS(=O)(=O)/C=C/CNC(=O)c1cccs1 | > 30000 nM | > 300 µM | 23.6% | – | – | – | – | – | – | – | –
9 | – | – | Cc1ncc([N+](=O)[O-])n1CC(=O)N[C@H](/C=C/S(=O)(=O)c1ccccc1)CCc1ccccc1 | > 50000 nM | > 300 µM | 44.1% | – | – | – | – | – | – | – | –
10 | – | – | O=C(N[C@H](/C=C/S(=O)(=O)c1ccccc1)CCc1ccccc1)c1ccc([N+](=O)[O-])o1 | 110 nM | – | 78.1% | 70 nM | 2730 nM | – | – | – | – | – | 5.17 µM
